# Assay results of several laboratories.
# Compare with care: the assays were run in different laboratories.
# CHEK2: Serine/threonine-protein kinase Chk2 (CHEK2, Homo sapiens, UniProt O96017)
# CHEK2 R145W: Serine/threonine-protein kinase Chk2 (CHEK2, Homo sapiens, UniProt O96017, R145W)
SMILES,target,test,setting,endpoint,result
COc1cc(/C=C/C(=O)CC(=O)/C=C/c2ccc(O)c(OC)c2)ccc1O,CHEK2,"enzyme activity, inhibitor",1 µM,activity vs control,68%
CC1(C)NC(=O)c2[nH]c3c(Cl)c(Cl)ccc3c2C1C#N (stereo not shown),CHEK2,"thermal stability, DSF",10 µM,ΔTm,-0.1 °C
COc1cc2nccc(Oc3ccc(NC(=O)Nc4ccc(F)cc4F)c(F)c3)c2cc1OC,CHEK2,"thermal stability, DSF",10 µM,ΔTm,5 to 10 °C
CC(C)CC(=O)N1CCc2nc(-c3ccc(Br)cc3)nc(N(C)Cc3ccccc3)c2C1,CHEK2,"cell-free assay, competition with immobilised ligand",0.1 µM,remaining binding,100%
Cc1cc(NC(=O)c2cccc3cc(-c4cccc5[nH]nc(N)c45)ccc23)ccc1F,CHEK2 R145W,"enzyme activity, inhibitor",0.1 µM,activity vs control,99%
CN(C)C1CCN(CC#Cc2nn(C3CCCC3)c3nc(NCc4ccccc4)ncc23)C1 (stereo not shown),CHEK2,"enzyme activity, inhibitor, FRET",0.1 µM,inhibition,6%
CN1CCC2(CC1)NC(=O)c1c(c3ccc(Cl)c(Cl)c3n1C)C2C#N (racemic),CHEK2,"thermal stability, DSF",10 µM,ΔTm,-0.3 °C
Nc1ncnc2occ(-c3ccc(NC(=O)Nc4cc(C(F)(F)F)ccc4F)cc3)c12,CHEK2,"cell-free assay, inhibitor",20 µM,remaining signal,13%
N#CCCc1ccc2c(c1)-c1[nH]c3ccc([N+](=O)[O-])cc3c1CC(=O)N2,CHEK2,cell-free assay,0.5 µM,remaining signal,12.6%
Cn1c2c(Cl)c(Cl)ccc2c2cc(N)[nH]c(=O)c21,CHEK2,"thermal stability, DSF",10 µM,ΔTm,0.1 °C
CS(=O)(=O)N1CCCC(NC(=O)[C@H](CCC2CCCCC2)NC(=O)c2ccc(CNc3ncnc4c3nnn4-c3ccccc3)cc2)C1 (stereo partly shown),CHEK2,"cell-free assay, competition with immobilised ligand",0.1 µM,remaining binding,100%
Cc1ccc(C(=O)NCc2ccsc2)cc1C#Cc1cn(C(C)C)c2ncnc(N)c12,CHEK2,"enzyme activity, inhibitor",1 µM,activity vs control,109%
O=C1NC(=O)c2c1c1c3ccccc3[nH]c1n1cncc21,CHEK2,cell-free assay,0.5 µM,remaining signal,21.2%
C[C@H](c1ccc(F)cc1)N(Cc1cccc(C(=O)O)c1)C(=O)c1cnc2ccccc2c1,CHEK2,"cell-free assay, competition with immobilised ligand",1 µM,remaining binding,91%
Cc1ccc(NC(=O)c2ccc(C)c(C(F)(F)F)c2)cc1C#Cc1nn(C2CCC(O)CC2)c2ncnc(N)c12 (stereo not shown),CHEK2,cell-free assay,10 µM,remaining signal,111%
O=C(N1CCS(=O)(=O)CC1)N1C[C@H](c2ccc(OC(F)(F)F)cc2)C[C@H](c2nc(C3CC3)no2)C1,CHEK2,"cell-free assay, competition with immobilised ligand",1 µM,remaining binding,100%
CNC(=O)c1cc(Oc2ccc(NC(=O)Nc3ccc(Cl)c(C(F)(F)F)c3)cc2)ccn1,CHEK2,"enzyme activity, inhibitor",10 µM,inhibition,6%
O=C1NC(=O)c2cc(Nc3ccc(F)cc3)c(Nc3ccc(F)cc3)cc21,CHEK2,cell-free assay,0.5 µM,remaining signal,94.3%
CCOCCn1cc(C(=O)Nc2ccc(-n3nc(-c4cccnc4)cc3C(F)(F)F)cn2)ccc1=O,CHEK2,"cell-free assay, competition with immobilised ligand",1 µM,remaining binding,0%
CCC1(CC)NC(=O)c2c(c3ccc(Cl)c(Cl)c3n2C)C1C#N (stereo not shown),CHEK2,"thermal stability, DSF",10 µM,ΔTm,-0.2 °C
CO[C@@H](C)c1c(Nc2ccc([C@H](N(C)C(=O)C3CCS(=O)(=O)CC3)C(F)(F)F)cc2)cnc2cc(Cl)nn12,CHEK2,"cell-free assay, competition with immobilised ligand",1 µM,remaining binding,90%
Cc1ccc(Nc2nccc(N(C)c3ccc4c(C)n(C)nc4c3)n2)cc1S(N)(=O)=O,CHEK2 R145W,"enzyme activity, inhibitor",10 µM,inhibition,28%
Cc1ccc(NC(=O)c2ccc(CN3CCN(C)CC3)cc2)cc1Nc1nc(-c2cccnc2)cs1,CHEK2,cell-free assay,0.5 µM,remaining signal,101%
CC(=O)N1CCC(c2ccc(C(=O)NC3=NCCN3)cc2C(F)(F)F)CC1,CHEK2,"cell-free assay, competition with immobilised ligand",1 µM,remaining binding,100%
Cn1c2c(c3ccc(Cl)c(Cl)c31)C(C#N)C1(CCOCC1)NC2=O (stereo not shown),CHEK2,"thermal stability, DSF",10 µM,ΔTm,-0.3 °C
C[S+]([O-])c1ccc(-c2nc(-c3ccncc3)c(-c3ccc(F)cc3)[nH]2)cc1 (stereo not shown),CHEK2,cell-free assay,0.5 µM,remaining signal,99.6%
CN(C)CC#Cc1ccc(OCCCc2sc(N3CCc4cccc(C(=O)Nc5nc6ccccc6s5)c4C3)nc2C(=O)O)c(F)c1,CHEK2,"cell-free assay, competition with immobilised ligand",1 µM,remaining binding,100%
Cn1c2c(c3ccccc31)C(C#N)C(C)(C)NC2=O (stereo not shown),CHEK2,"thermal stability, DSF",10 µM,ΔTm,0.8 °C
